Common to all, as to assay type: functional
Experiment [1] has as its system Staphylococcus aureus. Nature of the experiment: Antibacterial activity against methicillin-resistant Staphylococcus aureus 562 by NCCLS method. Summed up:
(§1)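 In vitro MIC determined by the NCCLS method against a panel of gram-positive bacteria. Ranbezolid and linezolid were run alongside as reference standards.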

The test system of experiment [2] is Enterococcus faecalis. Briefly: Antibacterial activity against Enterococcus faecalis ATCC 29212 by NCCLS method. The gist of the method:
(§2)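 In vitro MIC determination by the NCCLS method against a panel of gram-positive bacteria. Two oxazolidinone reference standards were tested alongside.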

Experiment [3] relates to Staphylococcus aureus. Nature of the experiment: Antibacterial activity against Staphylococcus aureus 15187 by NCCLS method. Summed up:
as §2

Experiment [4] relates to Staphylococcus aureus. Briefly: Antibacterial activity against Staphylococcus aureus ATCC 25923 by NCCLS method. The gist of the method: as §2
Experiment [5] has as its system Staphylococcus aureus. Nature of the experiment: Antibacterial activity against methicillin-resistant Staphylococcus aureus 33 by NCCLS method. The gist of the method: as §1
Experiment [6] concerns Streptococcus pneumoniae. Nature of the experiment: Antibacterial activity against Streptococcus pneumoniae ATCC 6303 by NCCLS method. Summed up: as §2
In experiment [7] the test system is Streptococcus pyogenes. Nature of the experiment: Antibacterial activity against Streptococcus pyogenes ATCC 19615 by NCCLS method. Summed up: as §2
Experiment [8] concerns Enterococcus faecium. Nature of the experiment: Antibacterial activity against vancomycin-resistant Enterococcus faecium 6A by NCCLS method. Summed up: as §1

Values after ≈ are worked out from the molar mass of the structure shown. Where only a bound is given, the exact number is not on record here.

Regarding `O=C(CF)NC[C@H]1CN(c2ccc(N3CCN(Cc4ccc([N+](=O)[O-])o4)CC3)c(F)c2)C(=O)O1`, the minimum inhibitory concentration (MIC) (as a rule, the lowest concentration found to suppress growth) was 2 µg/mL (≈ 4.17 µM) in experiment [1]; 4 µg/mL (≈ 8.34 µM) in experiment [2]; 2 µg/mL (≈ 4.17 µM) in experiment [3]; 4 µg/mL (≈ 8.34 µM) in experiment [4]; 4 µg/mL (≈ 8.34 µM) in experiment [5]; 1 µg/mL (≈ 2.09 µM) in experiment [6]. In addition, the figures for the minimum inhibitory concentration (MIC) in experiment [7] and in experiment [8] were 0.5 µg/mL (≈ 1.04 µM) and 4 µg/mL (≈ 8.34 µM), respectively.

In the case of `O=C(NC[C@H]1CN(c2ccc(N3CCN(Cc4ccc([N+](=O)[O-])o4)CC3)c(F)c2)C(=O)O1)C(F)F`, the MIC in experiment [1] was found to be 2 µg/mL (≈ 4.02 µM); in experiment [2], 2 µg/mL (≈ 4.02 µM); in experiment [3] it was 1 µg/mL (≈ 2.01 µM); in experiment [4], 2 µg/mL (≈ 4.02 µM); in experiment [5], 2 µg/mL (≈ 4.02 µM); in experiment [6], 0.5 µg/mL (≈ 1.01 µM). Moreover, the MIC was determined as 0.5 µg/mL (≈ 1.01 µM) in experiment [7] and 2 µg/mL (≈ 4.02 µM) in experiment [8].

Take `CN(C)C(=S)NC[C@H]1CN(c2ccc(N3CCN(Cc4ccc([N+](=O)[O-])o4)CC3)c(F)c2)C(=O)O1`: the minimum inhibitory concentration (MIC) in experiment [1], in experiment [2], in experiment [3], in experiment [4], in experiment [5] and in experiment [6] was over 16 µg/mL throughout. In addition, the MIC in experiment [7] and in experiment [8] was over 16 µg/mL throughout.

On to `NC(=S)NC[C@H]1CN(c2ccc(N3CCN(Cc4ccc([N+](=O)[O-])o4)CC3)c(F)c2)C(=O)O1`, for which the MIC was 1 µg/mL (≈ 2.09 µM) in experiment [1]; 0.5 µg/mL (≈ 1.04 µM) in experiment [2]; 1 µg/mL (≈ 2.09 µM) in experiment [3]; 1 µg/mL (≈ 2.09 µM) in experiment [4]; 1 µg/mL (≈ 2.09 µM) in experiment [5]; under 0.06 µg/mL in experiment [6]. Besides, the MIC came to 0.25 µg/mL (≈ 0.522 µM) in experiment [7] and 1 µg/mL (≈ 2.09 µM) in experiment [8].

Consider `COC(=O)NC[C@H]1CN(c2ccc(N3CCN(Cc4ccc([N+](=O)[O-])o4)CC3)c(F)c2)C(=O)O1`, for which the minimal inhibitory concentration (MIC) in experiment [1] is 2 µg/mL (≈ 4.19 µM); in experiment [2], 8 µg/mL (≈ 16.8 µM); in experiment [3], 8 µg/mL (≈ 16.8 µM); in experiment [4], 8 µg/mL (≈ 16.8 µM); in experiment [5], 8 µg/mL (≈ 16.8 µM); in experiment [6], 1 µg/mL (≈ 2.09 µM). In addition, the minimum inhibitory concentration (MIC) in experiment [7] stood at 1 µg/mL (≈ 2.09 µM); in experiment [8] it was 8 µg/mL (≈ 16.8 µM).

In the case of `NC[C@H]1CN(c2ccc(N3CCN(Cc4ccc([N+](=O)[O-])o4)CC3)c(F)c2)C(=O)O1`, the minimum inhibitory concentration (MIC) in experiment [1], in experiment [2], in experiment [3], in experiment [4], in experiment [5] and in experiment [6] was over 16 µg/mL each time. The MIC in experiment [7] and in experiment [8] was over 16 µg/mL each time.

`CC(=S)NC[C@H]1CN(c2ccc(N3CCN(Cc4ccc([N+](=O)[O-])o4)CC3)c(F)c2)C(=O)O1`: the MIC in experiment [1] was found to be 1 µg/mL (≈ 2.09 µM); in experiment [2], 1 µg/mL (≈ 2.09 µM); in experiment [3], 1 µg/mL (≈ 2.09 µM); in experiment [4], 1 µg/mL (≈ 2.09 µM); in experiment [5], 1 µg/mL (≈ 2.09 µM); in experiment [6] it was 0.25 µg/mL (≈ 0.524 µM). For the same compound, the minimal inhibitory concentration (MIC) in experiment [7] worked out at 0.5 µg/mL (≈ 1.05 µM); in experiment [8] it was 1 µg/mL (≈ 2.09 µM).

For `CSC(=S)NC[C@H]1CN(c2ccc(N3CCN(Cc4ccc([N+](=O)[O-])o4)CC3)c(F)c2)C(=O)O1`, the MIC in experiment [1], in experiment [2], in experiment [3], in experiment [4], in experiment [5] and in experiment [6] was over 16 µg/mL throughout. For the same compound, the MIC in experiment [7] and in experiment [8] was over 16 µg/mL in each case.

`CCOC(=O)NC[C@H]1CN(c2ccc(N3CCN(Cc4ccc([N+](=O)[O-])o4)CC3)c(F)c2)C(=O)O1`: the minimal inhibitory concentration (MIC) in experiment [1], in experiment [2], in experiment [3], in experiment [4], in experiment [5] and in experiment [6] was over 16 µg/mL each time. The MIC in experiment [7] and in experiment [8] was over 16 µg/mL in each case.

On to `COCC(=O)NC[C@H]1CN(c2ccc(N3CCN(Cc4ccc([N+](=O)[O-])o4)CC3)c(F)c2)C(=O)O1`, for which the MIC in experiment [1], in experiment [2], in experiment [3], in experiment [4], in experiment [5] and in experiment [6] was over 16 µg/mL each time. The minimum inhibitory concentration (MIC) in experiment [7] and in experiment [8] was over 16 µg/mL throughout.

Consider `O=CNC[C@H]1CN(c2ccc(N3CCN(Cc4ccc([N+](=O)[O-])o4)CC3)c(F)c2)C(=O)O1`, for which the MIC came to 2 µg/mL (≈ 4.47 µM) in experiment [1]; 2 µg/mL (≈ 4.47 µM) in experiment [2]; 2 µg/mL (≈ 4.47 µM) in experiment [3]; 4 µg/mL (≈ 8.94 µM) in experiment [4]; 2 µg/mL (≈ 4.47 µM) in experiment [5]; 1 µg/mL (≈ 2.24 µM) in experiment [6]. For the same compound, the MIC was 0.5 µg/mL (≈ 1.12 µM) in experiment [7] and 4 µg/mL (≈ 8.94 µM) in experiment [8].

Regarding `CC(Cl)C(=O)NC[C@H]1CN(c2ccc(N3CCN(Cc4ccc([N+](=O)[O-])o4)CC3)c(F)c2)C(=O)O1` (some centres not stated), the minimum inhibitory concentration (MIC) in experiment [1], in experiment [2], in experiment [3], in experiment [4], in experiment [5] and in experiment [6] was over 16 µg/mL in each case. Besides, the minimal inhibitory concentration (MIC) in experiment [7] and in experiment [8] was over 16 µg/mL in each case.

`O=C1O[C@@H](CN=C=S)CN1c1ccc(N2CCN(Cc3ccc([N+](=O)[O-])o3)CC2)c(F)c1`: the MIC in experiment [1], in experiment [2], in experiment [3], in experiment [4], in experiment [5] and in experiment [6] was over 16 µg/mL each time. The MIC in experiment [7] and in experiment [8] was over 16 µg/mL in each case.

`O=C(NC[C@H]1CN(c2ccc(N3CCN(Cc4ccc([N+](=O)[O-])o4)CC3)c(F)c2)C(=O)O1)C(Cl)Cl`: the MIC in experiment [1], in experiment [2], in experiment [3], in experiment [4], in experiment [5] and in experiment [6] was over 16 µg/mL throughout. For the same compound, the MIC in experiment [7] and in experiment [8] was over 16 µg/mL in each case.

For the compound `O=C(CCl)NC[C@H]1CN(c2ccc(N3CCN(Cc4ccc([N+](=O)[O-])o4)CC3)c(F)c2)C(=O)O1`, the MIC in experiment [1] came out at 2 µg/mL (≈ 4.03 µM); in experiment [2], 2 µg/mL (≈ 4.03 µM); in experiment [3], 2 µg/mL (≈ 4.03 µM); in experiment [4], 2 µg/mL (≈ 4.03 µM); in experiment [5] it was 2 µg/mL (≈ 4.03 µM); in experiment [6], 0.5 µg/mL (≈ 1.01 µM). Further, the values for the MIC in experiment [7] and in experiment [8] were 0.5 µg/mL (≈ 1.01 µM) and 2 µg/mL (≈ 4.03 µM), respectively.

Consider `COC(=S)NC[C@H]1CN(c2ccc(N3CCN(Cc4ccc([N+](=O)[O-])o4)CC3)c(F)c2)C(=O)O1`, for which the MIC is 2 µg/mL (≈ 4.05 µM) in experiment [1]; 1 µg/mL (≈ 2.03 µM) in experiment [2]; 2 µg/mL (≈ 4.05 µM) in experiment [3]; 2 µg/mL (≈ 4.05 µM) in experiment [4]; 2 µg/mL (≈ 4.05 µM) in experiment [5]; 0.5 µg/mL (≈ 1.01 µM) in experiment [6]. Moreover, the minimum inhibitory concentration (MIC) in experiment [7] and in experiment [8] was 1 µg/mL (≈ 2.03 µM) in each case.

For `CC(=O)NC[C@H]1CN(c2ccc(N3CCOCC3)c(F)c2)C(=O)O1` [LINEZOLID], the minimal inhibitory concentration (MIC) in experiment [7] and in experiment [8] was 2 µg/mL (≈ 5.93 µM) throughout.

For `CC(=O)NC[C@H]1CN(c2ccc(N3CCN(Cc4ccc([N+](=O)[O-])o4)CC3)c(F)c2)C(=O)O1` [RANBEZOLID], the minimum inhibitory concentration (MIC) is 2 µg/mL (≈ 4.33 µM) in experiment [1]; 2 µg/mL (≈ 4.33 µM) in experiment [2]; 1 µg/mL (≈ 2.17 µM) in experiment [4]; 2 µg/mL (≈ 4.33 µM) in experiment [5]; 0.125 µg/mL (≈ 0.271 µM) in experiment [6]; 0.125 µg/mL (≈ 0.271 µM) in experiment [7]. This compound also had a minimal inhibitory concentration (MIC) in experiment [8] of 2 µg/mL (≈ 4.33 µM).

Source of the values: ChEMBL document CHEMBL1156088, “Synthesis and biological activity of novel oxazolidinones” (2009).
